Measurements reported in ChEMBL document CHEMBL4130342, “New semi-synthetic analogs of oleuropein show improved anticancer activity in vitro and in vivo” (Eur J Med Chem, 2017).

System: SK-BR-3
Experiment: Antiproliferative activity against human SKBR3 cells after 72 hrs by MTT reduction assay
Type: functional, cell-based
Conditions: SK-BR-3, 72 h
Summary of the method: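 MTT reduction assay; adherent lines left to adhere overnight, suspension lines (HL-60, K562) seeded on the day. […] Incubation was 72 h at 37°C, with MTT added for the last 4 h. OD read at 545 nm (reference 690 nm). IC50 from 100(A0-A)/A0=50; means ± SD of 3 independent experiments.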

IC50 | Compound
> 15 µM | C/C=C1/[C@H](O[C@@H]2O[C@H](CO)[C@@H](O)[C@H](O)[C@H]2O)OC=C(C(=O)OC)[C@H]1CC(=O)O
> 20 µM | C/C=C1/[C@H](O[C@@H]2O[C@H](COC(C)=O)[C@@H](OC(C)=O)[C@H](OC(C)=O)[C@H]2OC(C)=O)OC=C(C(=O)O)[C@H]1CC(=O)O
> 15 µM | C/C=C1/[C@H](O[C@@H]2O[C@H](CO)[C@@H](O)[C@H](O)[C@H]2O)OC=C(C(=O)OC)[C@H]1CC(=O)OCCc1ccc(OC)c(OC)c1
> 15 µM | C=C(C)CCOC(=O)C[C@@H]1C(C(=O)OC)=CO[C@@H](O[C@@H]2O[C@H](COC(C)=O)[C@@H](OC(C)=O)[C@H](OC(C)=O)[C@H]2OC(C)=O)/C1=C/C
> 15 µM | C/C=C1/[C@H](O[C@@H]2O[C@H](COC(C)=O)[C@@H](OC(C)=O)[C@H](OC(C)=O)[C@H]2OC(C)=O)OC=C(C(=O)OC)[C@H]1CC(=O)O
> 20 µM | C/C=C1/[C@H](O[C@@H]2O[C@H](COC(C)=O)[C@@H](OC(C)=O)[C@H](OC(C)=O)[C@H]2OC(C)=O)OC=C(C(=O)O)[C@H]1CC(=O)OCCCCCCCCCCCCCCCC
> 15 µM | C/C=C1/[C@H](O[C@@H]2O[C@H](COC(C)=O)[C@@H](OC(C)=O)[C@H](OC(C)=O)[C@H]2OC(C)=O)OC=C(C(=O)OC)[C@H]1CC(=O)OCCC1CCCCC1
> 15 µM | C/C=C1/[C@H](O[C@@H]2O[C@H](CO)[C@@H](O)[C@H](O)[C@H]2O)OC=C(C(=O)OC)[C@H]1CC(=O)OCC (stereo in doubt)
> 20 µM | C/C=C1/[C@H](O[C@@H]2O[C@H](COC(C)=O)[C@@H](OC(C)=O)[C@H](OC(C)=O)[C@H]2OC(C)=O)OC=C(C(=O)OC)[C@H]1CC(=O)OCCc1ccc(OC)cc1 (stereo in doubt)
> 15 µM | C/C=C1/[C@H](O[C@@H]2O[C@H](COC(C)=O)[C@@H](OC(C)=O)[C@H](OC(C)=O)[C@H]2OC(C)=O)OC=C(C(=O)OC)[C@H]1CC(=O)OCCc1ccc(OC)c(OC)c1 (stereo in doubt)
> 15 µM | C/C=C1/[C@H](O[C@@H]2O[C@H](CO)[C@@H](O)[C@H](O)[C@H]2O)OC=C(C(=O)OC)[C@H]1CC(=O)OCc1ccccc1 (stereo in doubt)
> 15 µM | C=C(C)CCOC(=O)C[C@@H]1C(C(=O)OC)=CO[C@@H](O[C@@H]2O[C@H](CO)[C@@H](O)[C@H](O)[C@H]2O)/C1=C/C (stereo in doubt)
> 20 µM | C/C=C1/[C@H](O[C@@H]2O[C@H](CO)[C@@H](O)[C@H](O)[C@H]2O)OC=C(C(=O)OC)[C@H]1CC(=O)OCCCc1ccc(OC)c(OC)c1 (stereo in doubt)
> 20 µM | C/C=C1/[C@H](O[C@@H]2O[C@H](CO)[C@@H](O)[C@H](O)[C@H]2O)OC=C(C(=O)OC)[C@H]1CC(=O)OCCc1ccc(OC)cc1 (stereo in doubt)
> 15 µM | C/C=C1/[C@H](O[C@@H]2O[C@H](COC(C)=O)[C@@H](OC(C)=O)[C@H](OC(C)=O)[C@H]2OC(C)=O)OC=C(C(=O)OC)[C@H]1CC(=O)OCCCC (stereo in doubt)
> 15 µM | C/C=C1/[C@H](O[C@@H]2O[C@H](CO)[C@@H](O)[C@H](O)[C@H]2O)OC=C(C(=O)OC)[C@H]1CC(=O)OCc1ccc2c(c1)OCCO2 (stereo in doubt)
> 15 µM | C/C=C1/[C@H](O[C@@H]2O[C@H](CO)[C@@H](O)[C@H](O)[C@H]2O)OC=C(C(=O)OC)[C@H]1CC(=O)OC (stereo in doubt)

IC50 | Compound
> 15 µM | C/C=C1/[C@H](O[C@@H]2O[C@H](COC(C)=O)[C@@H](OC(C)=O)[C@H](OC(C)=O)[C@H]2OC(C)=O)OC=C(C(=O)OC)[C@H]1CC(=O)OCCc1ccc2c(c1)OCCO2 (stereo in doubt)
> 20 µM | C/C=C1/[C@H](O[C@@H]2O[C@H](CO)[C@@H](O)[C@H](O)[C@H]2O)OC=C(C(=O)OC)[C@H]1CC(=O)OCCc1ccc(F)cc1 (stereo in doubt)
> 15 µM | C/C=C1/[C@H](O[C@@H]2O[C@H](COC(C)=O)[C@@H](OC(C)=O)[C@H](OC(C)=O)[C@H]2OC(C)=O)OC=C(C(=O)OC)[C@H]1CC(=O)OCCC(C)C (stereo in doubt)
> 20 µM | C/C=C1/[C@H](O[C@@H]2O[C@H](COC(C)=O)[C@@H](OC(C)=O)[C@H](OC(C)=O)[C@H]2OC(C)=O)OC=C(C(=O)OC)[C@H]1CC(=O)OCCCc1ccc(OC)c(OC)c1 (stereo in doubt)
> 20 µM | C/C=C1/[C@H](O[C@@H]2O[C@H](CO)[C@@H](O)[C@H](O)[C@H]2O)OC=C(C(=O)OC)[C@H]1CC(=O)OCCc1ccc([N+](=O)[O-])cc1 (stereo in doubt)
> 15 µM | C/C=C1/[C@H](O[C@@H]2O[C@H](COC(C)=O)[C@@H](OC(C)=O)[C@H](OC(C)=O)[C@H]2OC(C)=O)OC=C(C(=O)OC)[C@H]1CC(=O)OCc1ccccc1 (stereo in doubt)
> 15 µM | C/C=C1/[C@H](O[C@@H]2O[C@H](COC(C)=O)[C@@H](OC(C)=O)[C@H](OC(C)=O)[C@H]2OC(C)=O)OC=C(C(=O)OC)[C@H]1CC(=O)OCc1ccc2c(c1)OCCO2 (stereo in doubt)
> 15 µM | C/C=C1/[C@H](O[C@@H]2O[C@H](COC(C)=O)[C@@H](OC(C)=O)[C@H](OC(C)=O)[C@H]2OC(C)=O)OC=C(C(=O)OC)[C@H]1CC(=O)OCC (stereo in doubt)
> 20 µM | C/C=C1/[C@H](O[C@@H]2O[C@H](CO)[C@@H](O)[C@H](O)[C@H]2O)OC=C(C(=O)OC)[C@H]1CC(=O)OCCc1ccc2c(c1)OCCO2 (stereo in doubt)
> 20 µM | C/C=C1/[C@H](O[C@@H]2O[C@H](COC(C)=O)[C@@H](OC(C)=O)[C@H](OC(C)=O)[C@H]2OC(C)=O)OC=C(C(=O)OC)[C@H]1CC(=O)OCCc1ccc(F)cc1 (stereo in doubt)
> 15 µM | C/C=C1/[C@H](O[C@@H]2O[C@H](CO)[C@@H](O)[C@H](O)[C@H]2O)OC=C(C(=O)OC)[C@H]1CC(=O)OCCCC (stereo in doubt)
> 15 µM | C/C=C1/[C@H](O[C@@H]2O[C@H](COC(C)=O)[C@@H](OC(C)=O)[C@H](OC(C)=O)[C@H]2OC(C)=O)OC=C(C(=O)OC)[C@H]1CC(=O)OCc1ccc(OC)c(OC)c1 (stereo in doubt)
> 15 µM | C/C=C1/[C@H](O[C@@H]2O[C@H](COC(C)=O)[C@@H](OC(C)=O)[C@H](OC(C)=O)[C@H]2OC(C)=O)OC=C(C(=O)OC)[C@H]1CC(=O)OC (stereo in doubt)
> 15 µM | C/C=C1/[C@H](O[C@@H]2O[C@H](CO)[C@@H](O)[C@H](O)[C@H]2O)OC=C(C(=O)OC)[C@H]1CC(=O)OCCC (stereo in doubt)
> 20 µM | C/C=C1/[C@H](O[C@@H]2O[C@H](COC(C)=O)[C@@H](OC(C)=O)[C@H](OC(C)=O)[C@H]2OC(C)=O)OC=C(C(=O)OC)[C@H]1CC(=O)OCCc1ccc([N+](=O)[O-])cc1 (stereo in doubt)
> 15 µM | C/C=C1/[C@H](O[C@@H]2O[C@H](CO)[C@@H](O)[C@H](O)[C@H]2O)OC=C(C(=O)OC)[C@H]1CC(=O)OCc1ccc(OC)c(OC)c1 (stereo in doubt)
> 15 µM | C/C=C1/[C@H](O[C@@H]2O[C@H](COC(C)=O)[C@@H](OC(C)=O)[C@H](OC(C)=O)[C@H]2OC(C)=O)OC=C(C(=O)OC)[C@H]1CC(=O)SCCc1ccccc1 (stereo in doubt)
